Residues, ends and D or L forms follow the SMILES beside them. *: point of attachment. Cbz = O=C(OCc1ccccc1)*
What was measured:
[1] = Growth inhibition of human IPC227F cells after 48 hrs; format: functional
How it was run: (§1)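 DMEM with 10% fetal calf serum, monolayer culture. 5 × 10³ cells/well seeded and left 24 h at 37 °C, 5% CO₂, humidified. Exposed 48 h to increasing concentrations. Growth measured with Hoechst 33342 dye. IC₅₀ is the mean ± SD of three independent experiments, each in triplicate. Compounds tested as hydrochloride salts.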

B16 = experiment: Growth inhibition of mouse B16 cells after 48 hrs; format: functional, cell-based; settings: B16, 48 h; how it was run: as §1
[2] = Biodistribution in liver of C57/BL6 mouse bearing B16 cells at 0.07 uM, iv; format: ADME, organism-based, C57Bl/6; settings: read-out: Drug uptake
How it was run: (§2)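 ¹²⁵I-labelled compound given to C57Bl/6J mice with subcutaneous B16 melanoma. Organs and tissues sampled at 15 min, 30 min, 1 h, 3 h and 6 h post-injection. Radioactivity expressed as % injected dose per unit organ mass. Feces and urine collected over 72 h for elimination.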

[3] = Biodistribution in tumor of C57/BL6 mouse bearing B16 cells assessed as remaining drug level at 0.07 uM, iv after 3 hrs; format: ADME, organism-based, C57Bl/6, Neoplasm; settings: read-out: Drug uptake; how it was run: as §2
[4] = Biodistribution in tumor of C57/BL6 mouse bearing B16 cells assessed as remaining drug level at 0.07 uM, iv after 6 hrs; format: ADME, organism-based, C57Bl/6, Neoplasm; settings: read-out: Drug uptake; how it was run: as §2
[5] = Biodistribution in lung of C57/BL6 mouse bearing B16 cells at 0.07 uM, iv; format: ADME, organism-based, C57Bl/6; settings: read-out: Drug uptake; how it was run: as §2
[6] = Ratio of biodistribution in tumor to blood in C57/BL6 mouse bearing mouse B16 cells; format: ADME, organism-based, C57Bl/6
[7] = Biodistribution in kidney of C57/BL6 mouse bearing B16 cells at 0.07 uM, iv; format: ADME, organism-based, C57Bl/6; settings: read-out: Drug uptake; how it was run: as §2
[8] = Biodistribution in tumor of C57/BL6 mouse bearing B16 cells at 0.07 uM, iv after 15 mins; format: ADME, organism-based, C57Bl/6, Neoplasm; settings: read-out: Drug uptake; how it was run: as §2
Mus musculus = experiment: Drug metabolism in C57/BL6 mouse bearing B16 cells assessed as elimation in faeces and urine at 0.07 uM, iv after 72 hrs; format: ADME, organism-based, C57Bl/6; settings: in vivo; how it was run: as §2

| Compound | IC50 (B16) [nM] | tissue uptake at 0.07 µM [2] [%ID/g] | IC50 [1] [nM] | other results |
| --- | --- | --- | --- | --- |
| CCN(CC)CCNC(=O)c1ccc(C(=O)N[C@@H](CC(C)C)C(=O)N[C@@H](CC(C)C)C(=O)N[C@H](C=O)CC(C)C)c(NNN2CCCC2)c1 | 530 |  | 1850 |  |
| CCN(CC)CCNC(=O)c1ccc(C(=O)N[C@@H](CC(C)C)C(=O)N[C@@H](CC(C)C)C(=O)N[C@H](C=O)CC(C)C)c(/N=N/N2CCCC2)c1 | 20 |  | 180 |  |
| CC(C)C[C@@H](C=O)NC(=O)[C@H](CC(C)C)NC(=O)[C@H](CC(C)C)NC(=O)OCc1ccccc1 (Cbz-Leu-Leu-Leu-aldehyde) | 42 |  | 77 |  |

The next lines start with results.

| IC50 (B16) [nM] | tissue uptake at 0.07 µM [2] [%ID/g] | Compound | IC50 [1] [nM] | other results |
| --- | --- | --- | --- | --- |
| 1300 | 5.95 | CCN(CC)CCNC(=O)c1ccc(C(=O)N[C@@H](CC(C)C)C(=O)N[C@@H](CC(C)C)C(=O)N[C@H](C=O)CC(C)C)cc1 | 640 |  |
|  | 8.9 | CCN(CC)CCNC(=O)c1ccc(C(=O)N[C@@H](CC(C)C)C(=O)N[C@@H](CC(C)C)C(=O)N[C@H](C=O)CC(C)C)c([125I])c1.Cl |  | tissue uptake at 3 h, 0.07 µM [3]: 1.2 %ID/g; tissue uptake at 6 h, 0.07 µM [4]: 1.2 %ID/g; tissue uptake at 0.07 µM [5]: 16.3 %ID/g; Kp [6]: ≥ 1; tissue uptake at 0.07 µM [7]: 4.9 %ID/g; tissue uptake at 0.25 h, 0.07 µM [8]: 2.7 %ID/g; Activity (Mus musculus): 87% |
| 1790 |  | CCN(CC)CCNC(=O)c1ccc(C(=O)N[C@@H](CC(C)C)C(=O)N[C@@H](CC(C)C)C(=O)N[C@H](C=O)CC(C)C)c(I)c1 | 3580 |  |

Reference: ChEMBL document CHEMBL1141594, “Synthesis, radiosynthesis, and biological evaluation of new proteasome inhibitors in a tumor targeting approach” (J Med Chem, 2008)
